From PubChem BioAssay AID624406 (The Scripps Research Institute Molecular Screening Center, 2012)
Activity calls are given as the source filed them.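 How the source made its calls: active means inhibition of radioligand binding at or above 50% in any panel; inactive means inhibition below 50%.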

Key:
Test in all cases: off-target binding at receptors and transporters, profiling panel, selectivity assay for HCV core dimerization inhibitor project, cell-based, radioligand binding, Ricerca panel (AID 624406)
Adrenergic alpha1D = settings: at 10 µM, stronger effect = higher value
Procedure, shortened: (§1)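 Control set: Reference standards included in every assay run | Measure: % radioligand displacement, negatives meaning binding stimulation | Replication: Duplicate measurements per compound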

[1] = target: Glucocorticoid receptor (Homo sapiens) (UniProt P04150); settings: at 10 µM, stronger effect = higher value
Procedure, shortened: as §1

Calcium Channel N-Type = settings: at 10 µM, stronger effect = higher value
Procedure, shortened: as §1

[2] = test system: Transporter, Serotonin (5-Hydroxytryptamine); settings: at 10 µM, stronger effect = higher value
Procedure, shortened: as §1

Interleukin IL-1 = settings: at 10 µM, stronger effect = higher value
Procedure, shortened: as §1

Adenosine A1 = settings: at 10 µM, stronger effect = higher value
Procedure, shortened: as §1

[3] = test system: Transporter, Norepinephrine (NET); settings: at 10 µM, stronger effect = higher value
Procedure, shortened: as §1

[4] = target: Muscarinic acetylcholine receptor M3 (Homo sapiens) (UniProt P20309); settings: at 10 µM, stronger effect = higher value
Procedure, shortened: as §1

[5] = target: Voltage-gated inwardly rectifying potassium channel KCNH2 (Homo sapiens) (UniProt Q12809); settings: Potassium Channel hERG, at 10 µM, stronger effect = higher value
Procedure, shortened: as §1

Cannabinoid CB1 = settings: at 10 µM, stronger effect = higher value
Procedure, shortened: as §1

[6] = target: Kappa-type opioid receptor (Homo sapiens) (UniProt P41145); settings: Opiate kappa (OP2, KOP), at 10 µM, stronger effect = higher value
Procedure, shortened: as §1

Phorbol Ester = settings: at 10 µM, stronger effect = higher value
Procedure, shortened: as §1

Sigma 1 = settings: at 10 µM, stronger effect = higher value
Procedure, shortened: as §1

Histamine H2 = settings: at 10 µM, stronger effect = higher value
Procedure, shortened: as §1

[7] = target: D(1A) dopamine receptor (Homo sapiens) (UniProt P21728); settings: Dopamine D1, at 10 µM, stronger effect = higher value
Procedure, shortened: as §1

Imidazoline I2 = settings: central, at 10 µM, stronger effect = higher value
Procedure, shortened: as §1

Bradykinin B2 = settings: at 10 µM, stronger effect = higher value
Procedure, shortened: as §1

Histamine H3 = settings: at 10 µM, stronger effect = higher value
Procedure, shortened: as §1

Nicotinic Acetylcholine = settings: at 10 µM, stronger effect = higher value
Procedure, shortened: as §1

Prostanoid EP4 = settings: at 10 µM, stronger effect = higher value
Procedure, shortened: as §1

[8] = target: D(3) dopamine receptor (Homo sapiens) (UniProt P35462); settings: Dopamine D3, at 10 µM, stronger effect = higher value
Procedure, shortened: as §1

[9] = target: Muscarinic acetylcholine receptor M1 (Homo sapiens) (UniProt P11229); settings: at 10 µM, stronger effect = higher value
Procedure, shortened: as §1

[10] = target: Alpha-2A adrenergic receptor (Homo sapiens) (UniProt P08913); settings: Adrenergic alpha2A, at 10 µM, stronger effect = higher value
Procedure, shortened: as §1

Histamine H1 = settings: at 10 µM, stronger effect = higher value
Procedure, shortened: as §1

Rolipram = settings: at 10 µM, stronger effect = higher value
Procedure, shortened: as §1

Adrenergic beta1 = settings: at 10 µM, stronger effect = higher value
Procedure, shortened: as §1

[11] = target: 5-hydroxytryptamine receptor 1A (Homo sapiens) (UniProt P08908); settings: Serotonin (5-Hydroxytryptamine) 5-HT1A, at 10 µM, stronger effect = higher value
Procedure, shortened: as §1

Purinergic P2Y = settings: at 10 µM, stronger effect = higher value
Procedure, shortened: as §1

Glutamate Kainate = settings: at 10 µM, stronger effect = higher value
Procedure, shortened: as §1

[12] = target: Neuropeptide Y receptor type 2 (Homo sapiens) (UniProt P49146); settings: Neuropeptide Y Y2, at 10 µM, stronger effect = higher value
Procedure, shortened: as §1

Bradykinin B1 = settings: at 10 µM, stronger effect = higher value
Procedure, shortened: as §1

[13] = test system: Androgen (Testosterone) AR; settings: at 10 µM, stronger effect = higher value
Procedure, shortened: as §1

Melatonin MT1 = settings: at 10 µM, stronger effect = higher value
Procedure, shortened: as §1

[14] = target: Beta-2 adrenergic receptor (Homo sapiens) (UniProt P07550); settings: Adrenergic beta2, at 10 µM, stronger effect = higher value
Procedure, shortened: as §1

[15] = test system: Leukotriene, Cysteinyl CysLT1; settings: at 10 µM, stronger effect = higher value
Procedure, shortened: as §1

Adrenergic alpha1A = settings: at 10 µM, stronger effect = higher value
Procedure, shortened: as §1

[16] = test system: Voltage-dependent L-type calcium channel subunit beta-4 (Rattus norvegicus) + Pro-epidermal growth factor (Homo sapiens) + Estrogen receptor (Homo sapiens) + Glucocorticoid receptor (Homo sapiens) + 5-hydroxytryptamine receptor 1A (Homo sapiens) + Alpha-2A adrenergic receptor (Homo sapiens) + Adenosine receptor A3 (Homo sapiens) + Androgen receptor (Homo sapiens) + Muscarinic acetylcholine receptor M1 (Homo sapiens) + D(4) dopamine receptor (Homo sapiens) + Alpha-2A adrenergic receptor (Rattus norvegicus) + Sodium- and chloride-dependent GABA transporter 1 (Rattus norvegicus) + Endothelin receptor type B (Homo sapiens) + Histamine H2 receptor (Homo sapiens) + Endothelin-1 receptor (Homo sapiens) + Neuropeptide Y receptor type 1 (Homo sapiens) + B2 bradykinin receptor (Homo sapiens) + Sodium-dependent serotonin transporter (Homo sapiens) + Histamine H1 receptor (Homo sapiens) + Mu-type opioid receptor (Homo sapiens) + D(3) dopamine receptor (Homo sapiens) + Delta-type opioid receptor (Homo sapiens) + Kappa-type opioid receptor (Homo sapiens) + Glutamate receptor ionotropic, kainate 3 (Rattus norvegicus) + 5-hydroxytryptamine receptor 3A (Homo sapiens) + Melatonin receptor type 1A (Homo sapiens) + Neuropeptide Y receptor type 2 (Homo sapiens) + P2Y purinoceptor 1 (Rattus norvegicus) + Thyroid hormone receptor alpha (Rattus norvegicus) + Glutamate receptor ionotropic, NMDA 2B (Rattus norvegicus) + Sodium-dependent dopamine transporter (Homo sapiens) + Protein kinase C zeta type …; settings: at 10 µM, stronger effect = higher value
Procedure, shortened: as §1

Dopamine D2S = settings: at 10 µM, stronger effect = higher value
Procedure, shortened: as §1

GABAB1A = settings: at 10 µM, stronger effect = higher value
Procedure, shortened: as §1

Opiate mu (OP3, MOP) = settings: at 10 µM, stronger effect = higher value
Procedure, shortened: as §1

Thyroid Hormone = settings: at 10 µM, stronger effect = higher value
Procedure, shortened: as §1

[17] = target: Delta-type opioid receptor (Homo sapiens) (UniProt P41143); settings: Opiate delat1 (OP1, DOP), at 10 µM, stronger effect = higher value
Procedure, shortened: as §1

[18] = target: Estrogen receptor (Homo sapiens) (UniProt P03372); settings: Estrogen Eralpha, at 10 µM, stronger effect = higher value
Procedure, shortened: as §1

Tachykinin NK1 = settings: at 10 µM, stronger effect = higher value
Procedure, shortened: as §1

GABAA = settings: central, at 10 µM, stronger effect = higher value
Procedure, shortened: as §1

[19] = test system: Epidermal Growth Factor (EGF); settings: at 10 µM, stronger effect = higher value
Procedure, shortened: as §1

Calcium Channel L-Type = settings: at 10 µM, stronger effect = higher value
Procedure, shortened: as §1

Endothelin ETA = settings: at 10 µM, stronger effect = higher value
Procedure, shortened: as §1

Glutamate NMDA = settings: at 10 µM, stronger effect = higher value
Procedure, shortened: as §1

[20] = test system: Transporter, Dopamine (DAT); settings: at 10 µM, stronger effect = higher value
Procedure, shortened: as §1

Dopamine D4.2 = settings: at 10 µM, stronger effect = higher value
Procedure, shortened: as §1

[21] = target: 5-hydroxytryptamine receptor 2B (Homo sapiens) (UniProt P41595); settings: Serotonin (5-Hydroxytryptamine) 5-HT2B, at 10 µM, stronger effect = higher value
Procedure, shortened: as §1

[22] = target: Muscarinic acetylcholine receptor M2 (Homo sapiens) (UniProt P08172); settings: at 10 µM, stronger effect = higher value
Procedure, shortened: as §1

Adenosine A2A = settings: at 10 µM, stronger effect = higher value
Procedure, shortened: as §1

Adenosine A3 = settings: at 10 µM, stronger effect = higher value
Procedure, shortened: as §1

Purinergic P2X = settings: at 10 µM, stronger effect = higher value
Procedure, shortened: as §1

[23] = test system: Serotonin (5-Hydroxytryptamine) 5-HT3; settings: at 10 µM, stronger effect = higher value
Procedure, shortened: as §1

Transporter, GABA = settings: at 10 µM, stronger effect = higher value
Procedure, shortened: as §1

Adrenergic alpha1B = settings: at 10 µM, stronger effect = higher value
Procedure, shortened: as §1

Potassium Channel [KATP] = settings: at 10 µM, stronger effect = higher value
Procedure, shortened: as §1

Endothelin ETB = settings: at 10 µM, stronger effect = higher value
Procedure, shortened: as §1

[24] = target: Platelet-activating factor receptor (Homo sapiens) (UniProt P25105); settings: Platelet Activating Factor (PAF), at 10 µM, stronger effect = higher value
Procedure, shortened: as §1

[25] = target: Neuropeptide Y receptor type 1 (Homo sapiens) (UniProt P25929); settings: Neuropeptide Y Y1, at 10 µM, stronger effect = higher value
Procedure, shortened: as §1

Kappa-type opioid receptor (Homo sapiens), sequence (P41145 whole entry, looked up): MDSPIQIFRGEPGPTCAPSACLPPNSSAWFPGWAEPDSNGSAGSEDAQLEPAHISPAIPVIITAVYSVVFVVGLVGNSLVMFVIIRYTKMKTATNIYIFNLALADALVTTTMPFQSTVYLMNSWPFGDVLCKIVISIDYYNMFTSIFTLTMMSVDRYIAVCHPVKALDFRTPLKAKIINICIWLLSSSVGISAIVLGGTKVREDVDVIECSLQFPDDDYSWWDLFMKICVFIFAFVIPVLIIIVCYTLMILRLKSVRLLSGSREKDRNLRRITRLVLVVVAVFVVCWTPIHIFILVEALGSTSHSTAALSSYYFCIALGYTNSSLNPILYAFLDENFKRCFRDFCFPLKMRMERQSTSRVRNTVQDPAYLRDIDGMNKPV
Voltage-gated inwardly rectifying potassium channel KCNH2 (Homo sapiens), sequence (Q12809 whole entry, looked up): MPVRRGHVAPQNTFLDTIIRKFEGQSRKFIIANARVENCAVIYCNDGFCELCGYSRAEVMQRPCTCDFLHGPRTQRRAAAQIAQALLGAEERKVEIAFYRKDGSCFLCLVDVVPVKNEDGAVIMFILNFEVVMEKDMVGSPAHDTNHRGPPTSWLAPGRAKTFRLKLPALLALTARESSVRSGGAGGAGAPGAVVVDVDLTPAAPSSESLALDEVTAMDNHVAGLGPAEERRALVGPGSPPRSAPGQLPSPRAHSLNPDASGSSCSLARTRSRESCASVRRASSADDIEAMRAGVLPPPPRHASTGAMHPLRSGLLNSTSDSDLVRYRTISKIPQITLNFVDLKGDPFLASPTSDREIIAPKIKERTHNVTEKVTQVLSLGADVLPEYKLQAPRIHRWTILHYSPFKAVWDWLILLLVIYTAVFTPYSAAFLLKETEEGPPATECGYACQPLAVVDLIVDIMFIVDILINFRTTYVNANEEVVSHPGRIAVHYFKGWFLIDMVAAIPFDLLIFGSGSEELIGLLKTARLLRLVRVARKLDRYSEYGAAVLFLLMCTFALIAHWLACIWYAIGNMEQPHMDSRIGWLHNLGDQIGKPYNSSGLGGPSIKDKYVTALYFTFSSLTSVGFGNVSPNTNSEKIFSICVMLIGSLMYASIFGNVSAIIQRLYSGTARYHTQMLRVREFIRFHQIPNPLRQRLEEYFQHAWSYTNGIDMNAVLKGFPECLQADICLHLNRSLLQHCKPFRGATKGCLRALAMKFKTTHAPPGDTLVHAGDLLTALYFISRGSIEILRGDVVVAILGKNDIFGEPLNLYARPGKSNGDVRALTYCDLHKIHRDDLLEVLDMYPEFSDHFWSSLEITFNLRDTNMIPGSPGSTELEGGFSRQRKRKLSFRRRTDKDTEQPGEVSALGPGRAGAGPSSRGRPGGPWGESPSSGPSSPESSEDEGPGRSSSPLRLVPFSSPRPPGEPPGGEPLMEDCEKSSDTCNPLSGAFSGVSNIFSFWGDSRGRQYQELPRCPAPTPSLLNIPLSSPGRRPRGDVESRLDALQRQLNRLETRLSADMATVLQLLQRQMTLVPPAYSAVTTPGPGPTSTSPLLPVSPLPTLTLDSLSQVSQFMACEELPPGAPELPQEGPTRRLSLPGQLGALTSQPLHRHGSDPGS
Muscarinic acetylcholine receptor M1 (Homo sapiens), sequence (P11229 whole entry, looked up): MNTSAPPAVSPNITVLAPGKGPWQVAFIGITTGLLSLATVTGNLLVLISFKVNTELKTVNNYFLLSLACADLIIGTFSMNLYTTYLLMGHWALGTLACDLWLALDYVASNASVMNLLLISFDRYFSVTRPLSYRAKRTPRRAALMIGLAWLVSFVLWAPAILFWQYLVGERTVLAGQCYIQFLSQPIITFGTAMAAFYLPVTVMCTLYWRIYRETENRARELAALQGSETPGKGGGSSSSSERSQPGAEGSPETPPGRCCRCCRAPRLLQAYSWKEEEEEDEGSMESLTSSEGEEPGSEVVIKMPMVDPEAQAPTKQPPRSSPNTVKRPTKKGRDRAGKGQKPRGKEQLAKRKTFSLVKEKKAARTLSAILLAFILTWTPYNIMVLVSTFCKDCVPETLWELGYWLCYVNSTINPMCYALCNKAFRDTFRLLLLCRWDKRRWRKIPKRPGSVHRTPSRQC
D(3) dopamine receptor (Homo sapiens), sequence (P35462 whole entry, looked up): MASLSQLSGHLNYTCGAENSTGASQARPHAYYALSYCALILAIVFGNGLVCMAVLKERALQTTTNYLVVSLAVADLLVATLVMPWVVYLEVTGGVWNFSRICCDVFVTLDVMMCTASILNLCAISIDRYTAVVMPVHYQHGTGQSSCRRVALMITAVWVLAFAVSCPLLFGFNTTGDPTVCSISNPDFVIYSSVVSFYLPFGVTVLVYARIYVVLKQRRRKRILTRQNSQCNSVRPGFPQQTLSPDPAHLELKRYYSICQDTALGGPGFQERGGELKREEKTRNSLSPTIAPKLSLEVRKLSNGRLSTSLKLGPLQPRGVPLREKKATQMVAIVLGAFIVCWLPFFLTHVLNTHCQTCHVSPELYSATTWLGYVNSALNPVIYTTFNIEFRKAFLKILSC
Estrogen receptor (Homo sapiens), sequence (P03372 whole entry, looked up): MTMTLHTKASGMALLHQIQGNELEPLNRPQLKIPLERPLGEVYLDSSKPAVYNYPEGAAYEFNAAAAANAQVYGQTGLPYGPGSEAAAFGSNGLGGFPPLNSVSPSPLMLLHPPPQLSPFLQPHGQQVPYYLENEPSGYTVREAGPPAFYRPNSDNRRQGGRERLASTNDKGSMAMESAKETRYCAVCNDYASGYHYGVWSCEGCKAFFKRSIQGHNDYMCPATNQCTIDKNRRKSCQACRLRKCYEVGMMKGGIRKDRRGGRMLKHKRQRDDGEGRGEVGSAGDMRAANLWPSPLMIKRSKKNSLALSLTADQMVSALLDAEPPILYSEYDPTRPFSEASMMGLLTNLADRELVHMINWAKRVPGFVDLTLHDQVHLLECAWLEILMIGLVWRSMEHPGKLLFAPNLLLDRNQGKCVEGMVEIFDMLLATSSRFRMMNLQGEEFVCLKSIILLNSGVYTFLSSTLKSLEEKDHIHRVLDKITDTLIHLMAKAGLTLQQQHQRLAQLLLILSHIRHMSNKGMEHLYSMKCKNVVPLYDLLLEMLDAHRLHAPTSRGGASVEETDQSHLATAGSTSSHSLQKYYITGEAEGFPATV
Platelet-activating factor receptor (Homo sapiens), sequence (P25105 whole entry, looked up): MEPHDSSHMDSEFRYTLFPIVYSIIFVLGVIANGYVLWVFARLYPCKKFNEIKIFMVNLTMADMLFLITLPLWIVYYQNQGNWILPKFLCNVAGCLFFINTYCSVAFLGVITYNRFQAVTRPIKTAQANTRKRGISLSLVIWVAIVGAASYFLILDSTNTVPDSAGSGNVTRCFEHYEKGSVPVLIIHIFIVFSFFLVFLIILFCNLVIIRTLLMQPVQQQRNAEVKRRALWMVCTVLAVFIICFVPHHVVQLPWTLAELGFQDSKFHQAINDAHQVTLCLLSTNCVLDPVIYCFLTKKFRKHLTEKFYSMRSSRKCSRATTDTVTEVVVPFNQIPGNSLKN
5-hydroxytryptamine receptor 1A (Homo sapiens), sequence (P08908 whole entry, looked up): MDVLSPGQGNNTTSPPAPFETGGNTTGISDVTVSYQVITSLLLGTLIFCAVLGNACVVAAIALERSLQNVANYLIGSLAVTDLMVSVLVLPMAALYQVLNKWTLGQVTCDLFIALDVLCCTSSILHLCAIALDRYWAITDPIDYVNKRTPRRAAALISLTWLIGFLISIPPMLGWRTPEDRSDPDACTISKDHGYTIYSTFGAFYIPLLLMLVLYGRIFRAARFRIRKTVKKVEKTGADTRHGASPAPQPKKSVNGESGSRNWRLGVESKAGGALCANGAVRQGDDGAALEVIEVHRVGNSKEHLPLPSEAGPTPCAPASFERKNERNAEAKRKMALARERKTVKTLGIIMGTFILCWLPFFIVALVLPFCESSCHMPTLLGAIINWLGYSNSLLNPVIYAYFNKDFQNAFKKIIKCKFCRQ
Glucocorticoid receptor (Homo sapiens), sequence (P04150 whole entry, looked up): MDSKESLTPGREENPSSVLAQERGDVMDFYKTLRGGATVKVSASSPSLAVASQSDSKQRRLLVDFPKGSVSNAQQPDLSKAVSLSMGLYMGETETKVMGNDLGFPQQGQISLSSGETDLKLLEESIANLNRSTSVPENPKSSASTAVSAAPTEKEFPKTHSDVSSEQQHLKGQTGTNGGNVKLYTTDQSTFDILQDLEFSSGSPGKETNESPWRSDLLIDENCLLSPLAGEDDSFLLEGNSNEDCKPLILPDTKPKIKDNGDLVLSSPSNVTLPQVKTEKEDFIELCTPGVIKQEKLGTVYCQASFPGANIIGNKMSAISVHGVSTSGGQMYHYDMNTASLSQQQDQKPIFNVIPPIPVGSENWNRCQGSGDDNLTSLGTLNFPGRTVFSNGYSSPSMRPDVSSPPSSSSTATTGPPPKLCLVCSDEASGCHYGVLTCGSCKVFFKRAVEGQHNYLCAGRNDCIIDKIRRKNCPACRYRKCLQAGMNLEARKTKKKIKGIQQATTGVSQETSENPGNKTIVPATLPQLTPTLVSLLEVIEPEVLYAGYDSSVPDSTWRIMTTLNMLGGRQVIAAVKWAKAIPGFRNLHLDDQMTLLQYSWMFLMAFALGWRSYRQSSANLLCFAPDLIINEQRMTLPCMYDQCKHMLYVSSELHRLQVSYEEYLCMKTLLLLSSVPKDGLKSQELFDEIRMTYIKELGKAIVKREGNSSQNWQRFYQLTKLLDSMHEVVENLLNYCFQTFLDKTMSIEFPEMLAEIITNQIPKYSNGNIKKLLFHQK
Neuropeptide Y receptor type 1 (Homo sapiens), sequence (P25929 whole entry, looked up): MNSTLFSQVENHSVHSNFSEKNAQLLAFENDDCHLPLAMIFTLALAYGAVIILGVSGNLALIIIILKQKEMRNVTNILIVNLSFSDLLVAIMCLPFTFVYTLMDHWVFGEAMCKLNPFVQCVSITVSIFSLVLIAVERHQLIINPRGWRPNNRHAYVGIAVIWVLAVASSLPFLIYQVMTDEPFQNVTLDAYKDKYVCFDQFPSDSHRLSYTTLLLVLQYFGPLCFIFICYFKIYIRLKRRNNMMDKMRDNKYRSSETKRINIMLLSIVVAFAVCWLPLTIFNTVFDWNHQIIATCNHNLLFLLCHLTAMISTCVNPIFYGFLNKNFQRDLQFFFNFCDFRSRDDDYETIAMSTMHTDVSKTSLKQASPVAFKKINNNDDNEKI

## Cc1ccc(Cc2c(C)nc3nc(SCC(=O)NCCN4CCNCC4)nn3c2C)cc1
Adrenergic alpha1D
  inhibition of radioligand binding: 60%
[1]
  inhibition of radioligand binding: 17% (inactive)
Calcium Channel N-Type
  inhibition of radioligand binding: 5% (inactive)
[2]
  inhibition of radioligand binding: 16% (inactive)
Interleukin IL-1
  inhibition of radioligand binding: 13% (inactive)
Adenosine A1
  inhibition of radioligand binding: 9% (inactive)
[3]
  inhibition of radioligand binding: 17% (inactive)
[4]
  inhibition of radioligand binding: 54%
[5]
  inhibition of radioligand binding: 13% (inactive)
Cannabinoid CB1
  inhibition of radioligand binding: 9% (inactive)
[6]
  inhibition of radioligand binding: 18% (inactive)
Phorbol Ester
  inhibition of radioligand binding: -1% (inactive)
Sigma 1
  inhibition of radioligand binding: 12% (inactive)
Histamine H2
  inhibition of radioligand binding: 6% (inactive)
[7]
  inhibition of radioligand binding: 6% (inactive)
Imidazoline I2
  inhibition of radioligand binding: 31% (inactive)
Bradykinin B2
  inhibition of radioligand binding: -4% (inactive)
Histamine H3
  inhibition of radioligand binding: 9% (inactive)
Nicotinic Acetylcholine
  inhibition of radioligand binding: 1% (inactive)
Prostanoid EP4
  inhibition of radioligand binding: 1% (inactive)
[8]
  inhibition of radioligand binding: 0% (inactive)
[9]
  inhibition of radioligand binding: 42% (inactive)
[10]
  inhibition of radioligand binding: 16% (inactive)
Histamine H1
  inhibition of radioligand binding: 24% (inactive)
Rolipram
  inhibition of radioligand binding: 1% (inactive)
Adrenergic beta1
  inhibition of radioligand binding: -2% (inactive)
[11]
  inhibition of radioligand binding: 15% (inactive)
Purinergic P2Y
  inhibition of radioligand binding: 3% (inactive)
Glutamate Kainate
  inhibition of radioligand binding: 16% (inactive)
[12]
  inhibition of radioligand binding: -3% (inactive)
Bradykinin B1
  inhibition of radioligand binding: 5% (inactive)
[13]
  inhibition of radioligand binding: 7% (inactive)
Melatonin MT1
  inhibition of radioligand binding: 3% (inactive)
[14]
  inhibition of radioligand binding: 14% (inactive)
[15]
  inhibition of radioligand binding: -7% (inactive)
Adrenergic alpha1A
  inhibition of radioligand binding: 27% (inactive)
[16]
  inhibition of radioligand binding: 1% (inactive)
Dopamine D2S
  inhibition of radioligand binding: 5% (inactive)
GABAB1A
  inhibition of radioligand binding: 7% (inactive)
Opiate mu (OP3, MOP)
  inhibition of radioligand binding: 11% (inactive)
Thyroid Hormone
  inhibition of radioligand binding: 5% (inactive)
[17]
  inhibition of radioligand binding: -3% (inactive)
[18]
  inhibition of radioligand binding: -4% (inactive)
Tachykinin NK1
  inhibition of radioligand binding: 24% (inactive)
GABAA; Flunitrazepam site
  inhibition of radioligand binding: 19% (inactive)
GABAA; Muscimol site
  inhibition of radioligand binding: 26% (inactive)
[19]
  inhibition of radioligand binding: 7% (inactive)
Calcium Channel L-Type; Benzothiazepine site
  inhibition of radioligand binding: 11% (inactive)
Calcium Channel L-Type; Dihydropyridine site
  inhibition of radioligand binding: 3% (inactive)
Endothelin ETA
  inhibition of radioligand binding: -5% (inactive)
Glutamate NMDA; Glycine site
  inhibition of radioligand binding: 10% (inactive)
Glutamate NMDA; Phencyclidine site
  inhibition of radioligand binding: 12% (inactive)
Glutamate NMDA; agonist site
  inhibition of radioligand binding: 3% (inactive)
[20]
  inhibition of radioligand binding: 62%
Dopamine D4.2
  inhibition of radioligand binding: -1% (inactive)
[21]
  inhibition of radioligand binding: 21% (inactive)
[22]
  inhibition of radioligand binding: 49% (inactive)
Adenosine A2A
  inhibition of radioligand binding: -2% (inactive)
Adenosine A3
  inhibition of radioligand binding: 2% (inactive)
Purinergic P2X
  inhibition of radioligand binding: 6% (inactive)
[23]
  inhibition of radioligand binding: -4% (inactive)
Transporter, GABA
  inhibition of radioligand binding: 2% (inactive)
Adrenergic alpha1B
  inhibition of radioligand binding: 63%
Potassium Channel [KATP]
  inhibition of radioligand binding: -11% (inactive)
Endothelin ETB
  inhibition of radioligand binding: -1% (inactive)
[24]
  inhibition of radioligand binding: 3% (inactive)
[25]
  inhibition of radioligand binding: 0% (inactive)
